Assay [1] addresses T1, Histamine H3 receptor (Homo sapiens, UniProt Q9Y5N1). Put plainly: Agonist activity at human recombinant histamine H3 receptor expressed in CHO cells assessed as [35S]GTPgammaS binding at 10 nM after 1 hr by liquid scintillation counting relative to (R)-alpha-methylhistamine. The format is functional, cell-based. The procedure, abridged: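 CHO cells stably expressing human H3R. Agonist response is given as a percent of the response to the reference H3R agonist. Results are mean ± SEM, n = 3.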

Assay [2] addresses T1, Histamine H3 receptor. Put plainly: Displacement of [3H[N-alpha-methylhistamine form human recombinant histamine H3 receptor expressed in CHO cells after 1 hr by liquid scintillation counting. Type of assay: cell-based. The method in brief: (§1)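 Used CHO cells stably expressing the human H3R for both affinity (pKi) and functional agonist measurements. Each value is the mean ± SEM of n = 3.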

Assay [3] addresses T1, Histamine H3 receptor. Put plainly: Agonist activity at human recombinant histamine H3 receptor expressed in CHO cells assessed as [35S]GTPgammaS binding after 1 hr by liquid scintillation counting. Type of assay: functional, cell-based. The procedure, abridged: as §1
In assay [4] the test system is Mus musculus. The assay can be described thus: Antistress activity against isolation-induced aggressive behavior in ICR mouse assessed as duration of attacks to intruder mouse at 7.5 mg/kg, po measured for 10 mins by resident-intruder test (RVb = 54.5 +/- 6.7 sec). The format is functional.
Assay [5] has as its system Mus musculus. Put plainly: Antistress activity against isolation-induced aggressive behavior in ICR mouse assessed as duration of attacks to intruder mouse at 30 mg/kg, po measured for 10 mins by resident-intruder test (RVb = 54.5 +/- 6.7 sec). The format is functional.

Active and inactive are the calls of the source. The rule behind the calls is not given here.

The values below come from ChEMBL document CHEMBL1158577, “Role of hydrophobic substituents on the terminal nitrogen of histamine in receptor binding and agonist activity: development of an orally active histamine type 3 receptor agonist and evaluation of its antistress activity in mice” (J Med Chem, 2010).

T1 sequence (Q9Y5N1 whole entry): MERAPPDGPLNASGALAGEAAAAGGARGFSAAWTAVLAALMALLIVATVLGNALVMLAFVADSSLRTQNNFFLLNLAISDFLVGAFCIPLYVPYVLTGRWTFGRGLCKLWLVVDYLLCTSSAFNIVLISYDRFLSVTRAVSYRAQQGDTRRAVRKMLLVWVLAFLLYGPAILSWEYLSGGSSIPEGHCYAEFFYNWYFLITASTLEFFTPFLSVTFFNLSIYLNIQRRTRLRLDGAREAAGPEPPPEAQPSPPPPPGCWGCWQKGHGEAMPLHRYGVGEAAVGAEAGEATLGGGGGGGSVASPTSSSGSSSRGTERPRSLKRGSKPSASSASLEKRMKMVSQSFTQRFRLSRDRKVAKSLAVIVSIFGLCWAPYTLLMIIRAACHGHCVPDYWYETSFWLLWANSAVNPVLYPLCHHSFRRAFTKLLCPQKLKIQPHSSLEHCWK

On to `Cc1ccc(NCCc2c[nH]cn2)cc1C`, for which the Activity at Histamine H3 receptor [1] amounted to 59%.
Usually Ki stands for the dissociation constant of the complex between target and ligand, obtained from inhibition or displacement. For the compound `c1ncc(CCNc2ccc(C3CCCCC3)cc2)[nH]1`, at Histamine H3 receptor [2], the Ki is 4.1 nM.
What is called EC50 is the concentration giving half of the maximal effect. On to `N=C(N)SCCc1cnc[nH]1` [IMETIT], for which the Ki on Histamine H3 receptor [2] came out at 0.57 nM. Further, the EC50 on Histamine H3 receptor [3] (read-out: EC50) was 2.4 nM.
For the compound `c1nc(CCNc2ccc(C3CCCCC3)cc2)c[nH]1`, the EC50 result at Histamine H3 receptor [3] (cho) is on record as “Not Active”. In addition, the result on Histamine H3 receptor [1] was inactive.
Consider `COc1ccc(NCCc2c[nH]cn2)cc1`, for which the inhibition constant (Ki) at Histamine H3 receptor [2] stood at 24 nM. Besides, at Histamine H3 receptor [3] (read-out: EC50), the concentration giving a half-maximal response (EC50) is 65 nM. In addition, the Activity at Histamine H3 receptor [1] amounted to 56%.
The matching figures for `c1nc(CCNC2CCCCC2)c[nH]1`: 1600 nM, 3400 nM and 31%.
The like results for `FC(F)(F)c1ccc(NCCc2c[nH]cn2)cc1` were, in that order, 1.1 nM, 19 nM and 56%.
On to `COCCCC/C(=N\OCCN)c1ccc(C(F)(F)F)cc1` [FLUVOXAMINE], for which the values for the Time in the assay on Mus musculus [4] and in the assay on Mus musculus [5] were 30.7 s and 19.9 s, respectively.
As for `c1ccc(NCCc2c[nH]cn2)cc1`, the Activity at Histamine H3 receptor [1] was found to be 42%.
